Measured values published in ChEMBL document CHEMBL4765360, “Design, synthesis and biological evaluation of novel potent STAT3 inhibitors based on BBI608 for cancer therapy” (Eur J Med Chem, 2020).
Active and inactive are the calls of the source. No cut-off for these calls is given here.

Legend:
MDA-MB-231 = experiment: Induction of cell cycle arrest in human MDA-MB-231 cells assessed as G0/G1 phase accumulation at 4 uM incubated for 24 hrs by PI staining based flow cytometry analysis (reference value: 57.99 %); assay type: functional
[1] = target: T1, Signal transducer and activator of transcription 1-alpha/beta (Homo sapiens) (UniProt P42224); experiment: Inhibition of STAT1 in human MDA-MB-231 cells assessed as reduction in STAT1 Y701 phosphorylation at 0.75 to 3 uM incubated for 24 hrs by Western blot analysis; assay type: cell-based; settings: dose 0.75-3 µM
T1 sequence (whole entry): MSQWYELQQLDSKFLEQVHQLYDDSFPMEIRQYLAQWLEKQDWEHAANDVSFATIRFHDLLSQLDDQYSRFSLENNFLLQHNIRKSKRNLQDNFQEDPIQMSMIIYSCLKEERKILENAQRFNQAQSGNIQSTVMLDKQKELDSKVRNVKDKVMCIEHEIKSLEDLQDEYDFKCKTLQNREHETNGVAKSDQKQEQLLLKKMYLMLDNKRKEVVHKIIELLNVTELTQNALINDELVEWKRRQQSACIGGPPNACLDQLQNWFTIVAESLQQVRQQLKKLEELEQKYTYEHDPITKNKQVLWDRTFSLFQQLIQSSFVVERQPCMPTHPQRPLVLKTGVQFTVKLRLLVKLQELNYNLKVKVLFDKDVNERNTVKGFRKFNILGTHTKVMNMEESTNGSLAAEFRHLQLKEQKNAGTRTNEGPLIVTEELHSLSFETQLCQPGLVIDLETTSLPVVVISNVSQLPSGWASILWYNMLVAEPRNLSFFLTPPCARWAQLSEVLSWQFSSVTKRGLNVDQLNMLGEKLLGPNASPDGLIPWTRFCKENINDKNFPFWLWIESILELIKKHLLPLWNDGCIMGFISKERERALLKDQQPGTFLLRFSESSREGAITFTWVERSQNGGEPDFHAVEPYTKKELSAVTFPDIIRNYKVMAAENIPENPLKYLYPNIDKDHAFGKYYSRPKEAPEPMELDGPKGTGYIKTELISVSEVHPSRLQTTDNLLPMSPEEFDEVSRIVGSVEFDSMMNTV
Summary of the method: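 MDA-MB-231 cells treated with a range of concentrations for 24 h. RIPA lysates with PMSF, 40 µg protein/lane, on 10% SDS-PAGE, then PVDF. Blocked in 5% milk/TBST for 2 h. Primary antibodies to STAT3, p-STAT3(Y705), STAT1, p-STAT1(Y701), c-Myc and Cyclin D1 overnight at 4 °C; GAPDH as loading control. HRP secondary for 1 h; ECL detection.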

inhibition [1]: inactive
Compound: COc1ccc(NC2=CC(=O)c3cc(C(C)=O)oc3C2=O)cc1
Activity (MDA-MB-231): 35.39%
